Measurements from ChEMBL document CHEMBL4354826, “Structure-Based Discovery of SD-36 as a Potent, Selective, and Efficacious PROTAC Degrader of STAT3 Protein” (J Med Chem, 2019).
pIC50, pKi: −log10 of the molar value. Calls of active or inactive are those of the source. No cut-off for these calls is given here.

Key:
[1] = target: T1, Protein cereblon/Signal transducer and activator of transcription 6 (Homo sapiens) (UniProt P42226+Q96SW2); test: Protac activity at CRBN/STAT6 in human MOLM16 cells assessed as degradation of STAT6 at 10 uM incubated for 4 hrs by Western blot analysis; type: cell-based
T1 sequence (P42226 2-847 limits assumed): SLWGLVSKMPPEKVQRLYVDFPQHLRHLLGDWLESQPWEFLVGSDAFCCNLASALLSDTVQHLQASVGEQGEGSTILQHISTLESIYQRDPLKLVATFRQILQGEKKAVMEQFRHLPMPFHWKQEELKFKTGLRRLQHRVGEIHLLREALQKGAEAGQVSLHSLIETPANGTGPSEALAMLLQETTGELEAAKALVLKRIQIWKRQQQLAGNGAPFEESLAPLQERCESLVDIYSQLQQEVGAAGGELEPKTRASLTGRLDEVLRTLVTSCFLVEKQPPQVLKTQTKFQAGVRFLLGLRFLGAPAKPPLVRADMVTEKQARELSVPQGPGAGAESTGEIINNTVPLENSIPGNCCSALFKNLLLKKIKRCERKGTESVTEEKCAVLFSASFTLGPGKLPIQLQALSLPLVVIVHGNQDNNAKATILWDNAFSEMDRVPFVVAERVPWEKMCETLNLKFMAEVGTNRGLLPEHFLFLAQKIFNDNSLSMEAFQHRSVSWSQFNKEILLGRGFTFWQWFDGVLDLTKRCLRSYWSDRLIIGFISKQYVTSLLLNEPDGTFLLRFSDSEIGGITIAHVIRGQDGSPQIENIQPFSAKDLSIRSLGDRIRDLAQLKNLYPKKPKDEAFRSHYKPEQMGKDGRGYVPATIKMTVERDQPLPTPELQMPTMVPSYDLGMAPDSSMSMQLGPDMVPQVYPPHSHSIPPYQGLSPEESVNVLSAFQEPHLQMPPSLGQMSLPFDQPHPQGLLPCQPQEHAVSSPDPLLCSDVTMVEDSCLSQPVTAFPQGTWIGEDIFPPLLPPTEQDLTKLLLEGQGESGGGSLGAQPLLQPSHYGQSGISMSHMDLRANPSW
T1 sequence (Q96SW2 whole entry partner): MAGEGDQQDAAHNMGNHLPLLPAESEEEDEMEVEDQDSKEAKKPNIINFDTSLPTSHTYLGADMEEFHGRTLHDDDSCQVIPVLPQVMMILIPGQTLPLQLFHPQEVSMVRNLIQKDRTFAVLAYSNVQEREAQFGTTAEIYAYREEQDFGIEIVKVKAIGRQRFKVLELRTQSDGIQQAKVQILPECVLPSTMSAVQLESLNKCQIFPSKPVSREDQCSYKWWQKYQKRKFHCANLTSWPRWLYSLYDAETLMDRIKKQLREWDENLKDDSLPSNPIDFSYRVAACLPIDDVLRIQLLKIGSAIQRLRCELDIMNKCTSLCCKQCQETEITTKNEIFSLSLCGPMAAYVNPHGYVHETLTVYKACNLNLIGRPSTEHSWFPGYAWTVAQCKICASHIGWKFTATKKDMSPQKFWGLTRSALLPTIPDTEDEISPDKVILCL
Summary of the method: (§1)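 Molm-16 cells treated 4 h with test compound at 0.01–10 μM, or control compounds at 10 μM. Lysates separated by SDS–PAGE, transferred to PVDF, blocked 1 h in 5% blocker/TBST, probed for each STAT protein, and detected by chemiluminescence.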

[2] = target: T2, Protein cereblon/Signal transducer and activator of transcription 1-alpha/beta (Homo sapiens) (UniProt P42224+Q96SW2); test: Protac activity at CRBN/STAT1 in human SUDHL1 cells assessed as degradation of STAT1 at 10 uM incubated for 18 hrs by Western blot analysis; type: cell-based
Summary of the method: (§2)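 SU-DHL-1 cells treated 18 h with test compound at 0.01–10 μM, or control compounds at 10 μM. Lysates separated by SDS–PAGE, transferred to PVDF, blocked 1 h in 5% blocker/TBST, probed for each STAT protein, and detected by chemiluminescence.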

[3] = target: T3, Protein cereblon/Signal transducer and activator of transcription 3 (Homo sapiens, UniProt P40763+Q96SW2); test: Protac activity at CRBN/STAT3 in human MOLM16 cells assessed as degradation of STAT3 incubated for 4 hrs by Western blot analysis; type: cell-based
Summary of the method: (§3)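 Molm-16 cells treated 4 h with serially diluted compound. Lysates immunoblotted (SDS–PAGE, PVDF, 5% blocker/TBST, chemiluminescence) for total STAT3 and pSTAT3 Y705. DC50 taken as the concentration reducing total STAT3 by 50%.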
Target sequence in this assay (P40763 whole entry): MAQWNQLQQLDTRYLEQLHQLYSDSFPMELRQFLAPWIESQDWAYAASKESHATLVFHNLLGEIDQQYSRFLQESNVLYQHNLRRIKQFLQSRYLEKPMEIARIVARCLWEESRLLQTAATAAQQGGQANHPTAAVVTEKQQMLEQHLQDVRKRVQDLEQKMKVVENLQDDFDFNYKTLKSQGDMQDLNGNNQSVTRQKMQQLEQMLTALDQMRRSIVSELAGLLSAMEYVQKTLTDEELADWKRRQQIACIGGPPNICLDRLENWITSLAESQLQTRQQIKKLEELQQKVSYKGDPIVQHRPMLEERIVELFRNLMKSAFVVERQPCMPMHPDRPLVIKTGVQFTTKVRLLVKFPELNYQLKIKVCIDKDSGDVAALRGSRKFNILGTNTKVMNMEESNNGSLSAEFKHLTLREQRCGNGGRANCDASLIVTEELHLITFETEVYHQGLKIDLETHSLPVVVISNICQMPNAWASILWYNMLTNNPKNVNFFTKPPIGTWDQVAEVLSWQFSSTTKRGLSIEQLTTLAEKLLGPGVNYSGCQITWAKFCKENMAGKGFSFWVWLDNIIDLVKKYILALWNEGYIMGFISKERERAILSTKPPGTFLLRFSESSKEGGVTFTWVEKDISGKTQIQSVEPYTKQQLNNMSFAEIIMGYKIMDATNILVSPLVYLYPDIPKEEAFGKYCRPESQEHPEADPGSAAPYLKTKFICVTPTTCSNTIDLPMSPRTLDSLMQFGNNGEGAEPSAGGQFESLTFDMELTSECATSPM
Target sequence in this assay (Q96SW2 whole entry): as the sequence (Q96SW2 whole entry partner) above

[4] = target: T4, Protein cereblon/Signal transducer and activator of transcription 2 (Homo sapiens) (UniProt Q96SW2+P52630); test: Protac activity at CRBN/STAT2 in human SUDHL1 cells assessed as degradation of STAT2 at 10 uM incubated for 18 hrs by Western blot analysis; type: cell-based; summary of the method: as §2
T4 sequence (P52630 whole entry, looked up): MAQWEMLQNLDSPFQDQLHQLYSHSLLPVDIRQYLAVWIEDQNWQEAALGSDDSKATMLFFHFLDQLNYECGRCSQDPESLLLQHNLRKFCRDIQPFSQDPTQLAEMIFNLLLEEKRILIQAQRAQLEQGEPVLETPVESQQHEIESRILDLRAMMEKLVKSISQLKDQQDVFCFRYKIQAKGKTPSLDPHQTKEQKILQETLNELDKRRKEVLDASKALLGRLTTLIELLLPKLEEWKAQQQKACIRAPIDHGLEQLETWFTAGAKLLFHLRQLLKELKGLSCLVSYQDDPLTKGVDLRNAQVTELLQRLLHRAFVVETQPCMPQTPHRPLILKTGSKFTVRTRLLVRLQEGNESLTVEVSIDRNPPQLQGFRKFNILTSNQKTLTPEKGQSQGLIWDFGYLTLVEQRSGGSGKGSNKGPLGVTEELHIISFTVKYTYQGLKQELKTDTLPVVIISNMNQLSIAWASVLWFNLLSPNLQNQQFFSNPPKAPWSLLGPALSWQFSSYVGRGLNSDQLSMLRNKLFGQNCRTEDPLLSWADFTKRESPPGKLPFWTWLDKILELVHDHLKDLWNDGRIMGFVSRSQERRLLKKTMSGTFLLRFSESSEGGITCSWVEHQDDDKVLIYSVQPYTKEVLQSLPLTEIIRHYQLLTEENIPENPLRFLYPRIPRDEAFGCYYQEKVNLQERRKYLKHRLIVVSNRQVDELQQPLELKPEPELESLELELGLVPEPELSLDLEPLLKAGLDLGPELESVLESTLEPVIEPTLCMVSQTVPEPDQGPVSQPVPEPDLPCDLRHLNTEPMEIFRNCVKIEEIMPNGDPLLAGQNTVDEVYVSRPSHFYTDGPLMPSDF
T4 sequence (Q96SW2 whole entry, looked up): as the sequence (Q96SW2 whole entry partner) above

[5] = Antiproliferative activity against human MOLM16 cells assessed as reduction in cell viability incubated for 4 days by cell-titer glo luminescent assay; type: functional, cell-based; details: MOLM16, 96 h
Summary of the method: (§4)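 Viability assay: cells incubated with serially diluted compounds for 4 days, viability read by CellTiter-Glo luminescence; IC50 from concentration–response.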

[6] = target: T3, Protein cereblon/Signal transducer and activator of transcription 3; test: Protac activity at CRBN/STAT3 in human SUDHL1 cells assessed as degradation of STAT3 at 10 uM incubated for 18 hrs by Western blot analysis; type: cell-based; summary of the method: as §2
[7] = target: T5, Protein cereblon/Signal transducer and activator of transcription 5B (Homo sapiens) (UniProt P51692+Q96SW2); test: Protac activity at CRBN/STAT5B in human SUDHL1 cells assessed as degradation of STAT5B at 10 uM incubated for 18 hrs by Western blot analysis; type: cell-based; summary of the method: as §2
T5 sequence (P51692 whole entry, looked up): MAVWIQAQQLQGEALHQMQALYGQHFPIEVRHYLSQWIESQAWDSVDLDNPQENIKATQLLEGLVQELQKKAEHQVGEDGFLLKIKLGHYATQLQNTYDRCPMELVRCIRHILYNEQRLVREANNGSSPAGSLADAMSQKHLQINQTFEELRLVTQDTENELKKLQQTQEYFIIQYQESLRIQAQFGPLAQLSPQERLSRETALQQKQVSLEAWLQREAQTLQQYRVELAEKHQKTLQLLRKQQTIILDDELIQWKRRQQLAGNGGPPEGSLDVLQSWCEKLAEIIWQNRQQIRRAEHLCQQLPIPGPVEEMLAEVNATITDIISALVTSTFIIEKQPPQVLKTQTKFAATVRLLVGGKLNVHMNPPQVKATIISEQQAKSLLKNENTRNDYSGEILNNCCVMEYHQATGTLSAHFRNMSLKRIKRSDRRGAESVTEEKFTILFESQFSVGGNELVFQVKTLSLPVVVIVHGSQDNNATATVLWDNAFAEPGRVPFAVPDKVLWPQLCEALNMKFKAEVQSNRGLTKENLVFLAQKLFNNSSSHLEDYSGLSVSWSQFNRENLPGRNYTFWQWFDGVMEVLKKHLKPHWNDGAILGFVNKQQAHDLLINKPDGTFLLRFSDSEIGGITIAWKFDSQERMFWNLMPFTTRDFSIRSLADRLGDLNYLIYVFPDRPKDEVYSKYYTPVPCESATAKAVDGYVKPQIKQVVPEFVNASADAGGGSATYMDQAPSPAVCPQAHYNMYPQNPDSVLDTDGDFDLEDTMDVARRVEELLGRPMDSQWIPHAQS
T5 sequence (Q96SW2 whole entry, looked up): as the sequence (Q96SW2 whole entry partner) above

SU-DHL-1 = test: Antiproliferative activity against human SUDHL1 cells assessed as reduction in cell viability incubated for 4 days by cell-titer glo luminescent assay; type: functional, cell-based; details: SU-DHL-1, 96 h; summary of the method: as §4
[8] = target: T6, Protein cereblon/Signal transducer and activator of transcription 5A (Homo sapiens) (UniProt P42229+Q96SW2); test: Protac activity at CRBN/STAT5A in human MOLM16 cells assessed as degradation of STAT5A at 10 uM incubated for 4 hrs by Western blot analysis; type: cell-based; summary of the method: as §1
[9] = target: T3, Protein cereblon/Signal transducer and activator of transcription 3; test: Protac activity at CRBN/STAT3 in human MOLM16 cells assessed as degradation of STAT3 up to 10 uM incubated for 4 hrs by Western blot analysis; type: cell-based; summary of the method: as §3
[10] = target: T3, Protein cereblon/Signal transducer and activator of transcription 3; test: Protac activity at CRBN/STAT3 in human SUDHL1 cells assessed as degradation of phosphorylated STAT3 Y705 upto 10 uM incubated for 16 hrs by Western blot analysis; type: cell-based
[11] = target: T1, Protein cereblon/Signal transducer and activator of transcription 6 (Homo sapiens); test: Protac activity at CRBN/STAT6 in human SUDHL1 cells assessed as degradation of STAT6 at 10 uM incubated for 18 hrs by Western blot analysis; type: cell-based
Summary of the method: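 SU-DHL-1 cells exposed to compound over 0.01–10 μM, or controls at 10 μM, for 18 h. Lysates separated by SDS–PAGE and transferred to PVDF. Membranes blocked 1 h in 5% blocker/TBST, probed with primary then secondary antibodies, and developed by chemiluminescence for STAT1, STAT2, STAT4, STAT5A/B, STAT6 and STAT3.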

[12] = target: T7, Protein cereblon/Signal transducer and activator of transcription 4 (Homo sapiens) (UniProt Q96SW2+Q14765); test: Protac activity at CRBN/STAT4 in human MOLM16 cells assessed as degradation of STAT4 at 10 uM incubated for 4 hrs by Western blot analysis; type: cell-based; summary of the method: as §1
T7 sequence (Q14765 whole entry, looked up): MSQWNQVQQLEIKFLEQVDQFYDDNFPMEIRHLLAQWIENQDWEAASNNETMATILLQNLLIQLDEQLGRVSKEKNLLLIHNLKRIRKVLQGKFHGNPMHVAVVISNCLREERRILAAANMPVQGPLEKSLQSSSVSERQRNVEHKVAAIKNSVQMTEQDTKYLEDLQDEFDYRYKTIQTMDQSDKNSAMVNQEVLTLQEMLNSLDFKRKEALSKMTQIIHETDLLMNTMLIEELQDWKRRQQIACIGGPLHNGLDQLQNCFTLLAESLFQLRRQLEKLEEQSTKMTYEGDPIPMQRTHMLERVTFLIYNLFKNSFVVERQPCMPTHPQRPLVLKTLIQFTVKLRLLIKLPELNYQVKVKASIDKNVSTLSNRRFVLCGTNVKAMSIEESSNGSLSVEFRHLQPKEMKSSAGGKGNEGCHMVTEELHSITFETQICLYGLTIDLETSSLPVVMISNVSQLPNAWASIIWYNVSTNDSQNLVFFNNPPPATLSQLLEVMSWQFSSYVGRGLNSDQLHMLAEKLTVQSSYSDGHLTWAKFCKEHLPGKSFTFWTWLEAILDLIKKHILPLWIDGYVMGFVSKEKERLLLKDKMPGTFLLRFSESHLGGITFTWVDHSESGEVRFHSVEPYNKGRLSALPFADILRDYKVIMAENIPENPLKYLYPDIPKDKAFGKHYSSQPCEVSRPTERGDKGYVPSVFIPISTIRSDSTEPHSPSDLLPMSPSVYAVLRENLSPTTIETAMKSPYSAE
T7 sequence (Q96SW2 whole entry, looked up): as the sequence (Q96SW2 whole entry partner) above

[13] = target: T7, Protein cereblon/Signal transducer and activator of transcription 4 (Homo sapiens); test: Protac activity at CRBN/STAT4 in human SUDHL1 cells assessed as degradation of STAT4 at 10 uM incubated for 18 hrs by Western blot analysis; type: cell-based; summary of the method: as §2
[14] = target: T3, Protein cereblon/Signal transducer and activator of transcription 3; test: Protac activity at CRBN/STAT3 in human MOLM16 cells assessed as degradation of STAT3 at 10 uM incubated for 4 hrs by Western blot analysis; type: cell-based; summary of the method: as §1
[15] = target: T2, Protein cereblon/Signal transducer and activator of transcription 1-alpha/beta (Homo sapiens); test: Protac activity at CRBN/STAT1 in human MOLM16 cells assessed as degradation of STAT1 at 10 uM incubated for 4 hrs by Western blot analysis; type: cell-based; summary of the method: as §1
[16] = target: T3, Protein cereblon/Signal transducer and activator of transcription 3; test: Protac activity at CRBN/STAT3 in human SUDHL1 cells assessed as degradation of STAT3 upto 10 uM incubated for 16 hrs by Western blot analysis; type: cell-based
[17] = target: T5, Protein cereblon/Signal transducer and activator of transcription 5B (Homo sapiens); test: Protac activity at CRBN/STAT5B in human MOLM16 cells assessed as degradation of STAT5B at 10 uM incubated for 4 hrs by Western blot analysis; type: cell-based; summary of the method: as §1
[18] = target: T4, Protein cereblon/Signal transducer and activator of transcription 2 (Homo sapiens); test: Protac activity at CRBN/STAT2 in human MOLM16 cells assessed as degradation of STAT2 at 10 uM incubated for 4 hrs by Western blot analysis; type: cell-based; summary of the method: as §1
[19] = target: T6, Protein cereblon/Signal transducer and activator of transcription 5A (Homo sapiens); test: Protac activity at CRBN/STAT5A in human SUDHL1 cells assessed as degradation of STAT5A at 10 uM incubated for 18 hrs by Western blot analysis; type: cell-based; summary of the method: as §2
[20] = target: T3, Protein cereblon/Signal transducer and activator of transcription 3; test: Protac activity at CRBN/STAT3 in human SUDHL1 cells assessed as degradation of STAT3 incubated for 16 hrs by Western blot analysis; type: cell-based
Target sequence in this assay (P40763 whole entry): as the sequence (P40763 whole entry) above
Target sequence in this assay (Q96SW2 whole entry): as the sequence (Q96SW2 whole entry partner) above

Mus musculus = test: In vivo degradation of STAT3 in CD1 mouse at 25 mg/kg, iv measured upto 48 hrs by Western blot analysis; type: functional, organism-based
Summary of the method: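 Female CD-1 mice given a single intravenous dose in 10% PEG400 + 90% PBS, or vehicle. Euthanized at set time points. Spleen harvested and lysates immunoblotted for STAT3.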

[21] = target: T8, Signal transducer and activator of transcription 3 (Homo sapiens, UniProt P40763); test: Binding affinity to STAT3 (unknown origin)
T8 sequence (P40763 whole entry): as the sequence (P40763 whole entry) above

[22] = target: T3, Protein cereblon/Signal transducer and activator of transcription 3; test: Protac activity at CRBN/STAT3 in human MOLM16 cells assessed as degradation of STAT3 at 1 uM incubated for 4 hrs by Western blot analysis; type: cell-based; summary of the method: as §3
[23] = target: T8, Signal transducer and activator of transcription 3; test: Binding affinity to recombinant human His/SUMO-tagged STAT3 (127 to 688 residues) expressed in Escherichia coli Rosetta (DE3) incubated for 1 hr by fluorescence polarization assay
[24] = target: T3, Protein cereblon/Signal transducer and activator of transcription 3; test: Protac activity at CRBN/STAT3 in human MOLM16 cells assessed as degradation of phosphorylated STAT3 Y705 at 1 uM incubated for 4 hrs by Western blot analysis; type: cell-based; summary of the method: as §3
[25] = target: T3, Protein cereblon/Signal transducer and activator of transcription 3; test: Protac activity at CRBN/STAT3 in human SUDHL1 cells assessed as degradation of phosphorylated STAT3 Y705 upto 5 uM incubated for 16 hrs by Western blot analysis; type: cell-based
[26] = target: T3, Protein cereblon/Signal transducer and activator of transcription 3; test: Protac activity at CRBN/STAT3 in human SUDHL1 cells assessed as degradation of STAT3 upto 5 uM incubated for 16 hrs by Western blot analysis; type: cell-based

CN1C(=O)CCC(N2Cc3c(C#CCCCCCC(=O)N4CC[C@H]5CC[C@@H](C(=O)N[C@@H](CCC(N)=O)C(=O)NC(c6ccccc6)c6ccccc6)N5C(=O)[C@@H](NC(=O)c5cc6cc(C(F)(F)P(=O)(O)O)ccc6[nH]5)C4)cccc3C2=O)C1=O (stereo partly specified)
Activity [1]: inactive
Activity [2]: inactive
DC50 [3]: > 10000 nM
Activity [4]: inactive
pIC50 [5]: 5.28
Activity [6]: inactive
Activity [7]: inactive
pIC50 (SU-DHL-1): < 5.00
Activity [8]: inactive
Activity [9]: 0%
Activity [10]: inactive
Activity [11]: inactive
Activity [12]: inactive
Activity [13]: inactive
Activity [14]: inactive
Activity [15]: inactive
Activity [16]: inactive
Activity [17]: inactive
Activity [18]: inactive
Activity [19]: inactive
DC50 [20]: > 10000 nM

NC(=O)CC[C@H](NC(=O)[C@@H]1CC[C@@H]2CCN(C(=O)NCCCCC#Cc3cccc4c3CN(C3CCC(=O)NC3=O)C4=O)C[C@H](NC(=O)c3cc4cc(C(F)(F)P(=O)(O)O)ccc4[nH]3)C(=O)N21)C(=O)NC(c1ccccc1)c1ccccc1 (stereo partly specified)
DC50 [3]: 50 nM
pIC50 [5]: 7.04
pIC50 (SU-DHL-1): 6.37
Activity (Mus musculus): Active
DC50 [20]: 11 nM

NC(=O)CC[C@H](NC(=O)[C@@H]1CC[C@@H]2CCCC[C@H](NC(=O)c3cc4cc(CP(=O)(O)O)ccc4[nH]3)C(=O)N21)C(=O)NCc1ccccc1
pKi [21]: 6.12

CC(=O)N1CC[C@H]2CC[C@@H](C(=O)N[C@@H](CCC(N)=O)C(=O)NC(c3ccccc3)c3ccccc3)N2C(=O)[C@@H](NC(=O)c2cc3cc(C(F)(F)P(=O)(O)O)ccc3[nH]2)C1
Activity [22]: inactive
Activity [1]: inactive
Activity [2]: inactive
pKi [23]: 7.85
DC50 [3]: > 10000 nM
Activity [4]: inactive
pIC50 [5]: 5.19
Activity [6]: inactive
Activity [7]: inactive
pIC50 (SU-DHL-1): < 5.00
Activity [8]: inactive
Activity [10]: inactive
Activity [11]: inactive
Activity [12]: inactive
Activity [13]: inactive
Activity [14]: inactive
Activity [15]: inactive
Activity [16]: inactive
Activity [17]: inactive
Activity [18]: inactive
Activity [19]: inactive
Activity [24]: inactive
DC50 [20]: > 10000 nM

C/C(=C\C(=O)N[C@H]1CN(C(=O)CCCCCC#Cc2cccc3c2CN(C2CCC(=O)NC2=O)C3=O)CC[C@H]2CC[C@@H](C(=O)N[C@@H](CCC(N)=O)C(=O)NC(c3ccccc3)c3ccccc3)N2C1=O)c1ccc(C(F)(F)P(=O)(O)O)cc1 (stereo partly specified)
DC50 [3]: 4450 nM
pIC50 [5]: 5.90
pIC50 (SU-DHL-1): < 5.00
Activity [25]: inactive
Activity [26]: inactive
DC50 [20]: > 10000 nM
